Experimental data as given in article PMC3024764 (The Journal of Biological Chemistry, 2010).

How the values were obtained:
DU145 xenografts = assay: Anti-tumor activity in human prostate cancer DU145 xenografts in nude mice; type: in vivo, human tumor in BALB/c-nu/nu mice; conditions: taxol alone, 60 mg/kg i.v. day 0; data not shown
Summary of the method: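 DU145 cells implanted s.c. into right flank of 5–6-week-old male BALB/c nude mice; tumor pieces passaged s.c. into new mice. At ~100 mm3 (day 0), six mice/group. Taxol 60 mg/kg i.v. on day 0; test compound or vehicle given intratumorally on days 0 and 5. Caliper volume = longest × shortest²/2; body weight tracked; Student's t test.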

endogenous p27^Kip1 = type: cell-based, human; conditions: 20 μM FITC-labeled peptide, 24 h (Fig. 2B)
Summary of the method: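 DU145 cells (RPMI 1640, 10% FBS, 100 ug/ml kanamycin, 5% CO2) were exposed to 20 uM FITC-labeled cell-permeable peptides, or no peptide, for 24 h. Whole lysates or separated cytoplasmic and nuclear fractions were immunoblotted for endogenous p27Kip1 using nitrocellulose and ECL, with β-actin and topoisomerase II as markers. For localization, cells were formaldehyde-fixed, stained with anti-p27Kip1 and Alexa Fluor 568 secondary, and counterstained with Hoechst 33342.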

DU145 cells [1] = assay: Apoptosis of DU145 cells; type: cell-based, human; conditions: 20 μM peptide, 72 h; flow cytometry (Fig. 3A)
DU145 cells [2] = type: cell-based, human; conditions: for intracellular accumulation, fluorescence microscopy: 20 µM FITC-labeled peptide, 4 h (Fig. S1A; method section: 10 μM)
Summary of the method: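 FITC-labeled peptides were added to the DU145 culture medium at 10 um and incubated for 4 h. Intracellular distribution of fluorescein was then imaged by fluorescence microscopy with a CCD camera.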

DU145 cells [3] = assay: Flow cytometric cell cycle analysis of DU145 cells; type: cell-based, human; conditions: 20 μM peptide, 24 h (Fig. 2A)

Compound: CC(=O)O[C@H]1C(=O)[C@@]2(C)[C@H]([C@H](OC(=O)c3ccccc3)[C@]3(O)C[C@H](OC(=O)[C@H](O)[C@@H](NC(=O)c4ccccc4)c4ccccc4)C(C)=C1C3(C)C)[C@]1(OC(C)=O)CO[C@@H]1C[C@@H]2O [taxol]
- inhibitory effect on tumor growth, given alone (DU145 xenografts): did not show an inhibitory effect

Compound: GGGRRRRRRGC-KKPGLDRDQT [R8-T198mu]
- expression of p27^Kip1 (endogenous p27^Kip1): not R8-T198mu enhances the expression of p27^Kip1
- increase in the sub-G1 fraction (DU145 cells [1]): not with R8-T198mu
- intracellular accumulation, fluorescence microscopy (DU145 cells [2]): had accumulated in cells
- intracellular accumulation, flow cytometric analysis (DU145 cells [2]; FITC-labeled peptide (Fig. S1B)): had accumulated almost equally in cells
- increase in the number of cells in G1 phase (DU145 cells [3]): not with Arg^8 and R8-T198mu

Compound: GGGRRRRRRRRGC [Arg^8, reference compound]
- intracellular accumulation, fluorescence microscopy (DU145 cells [2]): had accumulated in cells
- increase in the number of cells in G1 phase (DU145 cells [3]): not with Arg^8 and R8-T198mu
